Values after ≈ are worked out from the molar mass of the structure shown.
Experiments:
Type in all cases: functional
Candida albicans = assay: Antifungal activity against Candida albicans clinical isolate after 24 hrs by sabouraud dextrose broth based microdilution method
Procedure, shortened: (§1)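 Clinical isolates identified by conventional methods and subcultured for purity. Broth microdilution per NCCLS in Sabouraud dextrose broth; compounds dissolved in DMSO and serially diluted; inoculum 10^3/mL. Controls: fungi without compound, medium only. Incubated 24 h at 37 °C. MIC is the lowest concentration with complete growth inhibition by unaided eye. Values are geometric means over isolates per species.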

Nakaseomyces glabratus = assay: Antifungal activity against Candida glabrata clinical isolate after 24 hrs by sabouraud dextrose broth based microdilution method; procedure, shortened: as §1
[1] = tested on: Staphylococcus haemolyticus; assay: Antibacterial activity against Staphylococcus haemolyticus after 18 to 22 hrs by broth microdilution method
Procedure, shortened: (§2)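 Broth microdilution per NCCLS in Mueller-Hinton II broth; isolates subcultured for purity. Compounds dissolved in DMSO, serial dilutions 256 to 0.5 µg/mL; inoculum 10^5/mL. Controls: organism without compound, medium only. Incubation 18 to 22 h at 35 °C. MIC is the lowest concentration giving complete growth inhibition, read by unaided eye.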

Candida parapsilosis = assay: Antifungal activity against Candida parapsilosis clinical isolate after 24 hrs by sabouraud dextrose broth based microdilution method; conditions: Lodderomyces parapsilosis; procedure, shortened: as §1
Escherichia coli = assay: Antibacterial activity against Escherichia coli at after 18 to 22 hrs by broth microdilution method; procedure, shortened: as §2
Staphylococcus warneri = assay: Antibacterial activity against Staphylococcus warneri after 18 to 22 hrs by broth microdilution method; procedure, shortened: as §2
Pichia kudriavzevii = assay: Antifungal activity against Candida krusei clinical isolate after 24 hrs by sabouraud dextrose broth based microdilution method; procedure, shortened: as §1
Candida tropicalis = assay: Antifungal activity against Candida tropicalis clinical isolate after 24 hrs by sabouraud dextrose broth based microdilution method; procedure, shortened: as §1
[Candida] sake = Antifungal activity against Candida sake clinical isolate after 24 hrs by sabouraud dextrose broth based microdilution method; conditions: Fermentozyma sake; procedure, shortened: as §1
Klebsiella oxytoca = assay: Antibacterial activity against Klebsiella oxytoca after 18 to 22 hrs by broth microdilution method; procedure, shortened: as §2
Staphylococcus aureus = assay: Antibacterial activity against Staphylococcus aureus after 18 to 22 hrs by broth microdilution method; procedure, shortened: as §2
Enterobacter sp. = assay: Antibacterial activity against Enterobacter sp. after 18 to 22 hrs by broth microdilution method; procedure, shortened: as §2
Proteus mirabilis = assay: Antibacterial activity against Proteus mirabilis after 18 to 22 hrs by broth microdilution method; procedure, shortened: as §2
Enterococcus faecalis = assay: Antibacterial activity against […] faecalis after 18 to 22 hrs by broth microdilution method; procedure, shortened: as §2

| SMILES | MIC (Candida albicans) [µg/mL] | MIC (Nakaseomyces glabratus) [µg/mL] | MIC [1] [µg/mL] | MIC (Candida parapsilosis) [µg/mL] | MIC (Escherichia coli) [µg/mL] | MIC (Staphylococcus warneri) [µg/mL] | MIC (Pichia kudriavzevii) [µg/mL] | MIC (Candida tropicalis) [µg/mL] | MIC ([Candida] sake) [µg/mL] | MIC (Klebsiella oxytoca) [µg/mL] | MIC (Staphylococcus aureus) [µg/mL] | MIC (Enterobacter sp.) [µg/mL] | MIC (Proteus mirabilis) [µg/mL] | MIC (Enterococcus faecalis) [µg/mL] |
| --- | --- | --- | --- | --- | --- | --- | --- | --- | --- | --- | --- | --- | --- | --- |
| C/C(=N\N=C1/SCC(=O)N1Cc1cccc2ccccc12)c1ccccc1 | 2 (≈ 5.36 µM) | 8 (≈ 21.4 µM) | > 256 | 32 (≈ 85.7 µM) | > 256 | > 256 | 32 (≈ 85.7 µM) | 2 (≈ 5.36 µM) | 8 (≈ 21.4 µM) | > 256 | > 256 | > 256 | > 256 | > 256 |
| C/C(=N\N=C1/SCC(=O)N1Cc1cccc2ccccc12)c1ccccn1 | 2 (≈ 5.34 µM) | 2 (≈ 5.34 µM) | > 256 | 2 (≈ 5.34 µM) | > 256 | > 256 | 2 (≈ 5.34 µM) | 2 (≈ 5.34 µM) | 2 (≈ 5.34 µM) | > 256 | > 256 | > 256 | > 256 | > 256 |
| CCC/C(C)=N/N=C1\SCC(=O)N1Cc1cccc2ccccc12 | 2 (≈ 5.89 µM) | 2 (≈ 5.89 µM) | > 256 | 2 (≈ 5.89 µM) | > 256 | > 256 | 2 (≈ 5.89 µM) | 64 (≈ 189 µM) | 16 (≈ 47.1 µM) | > 256 | > 256 | > 256 | > 256 | > 256 |
| CCCC/C(CC)=N/N=C1\SCC(=O)N1CN1C(=O)c2ccccc2C1=O | 4 (≈ 10.3 µM) | 16 (≈ 41.4 µM) | > 256 | 8 (≈ 20.7 µM) | > 256 | > 256 | 32 (≈ 82.8 µM) | 2 (≈ 5.17 µM) | 2 (≈ 5.17 µM) | > 256 | > 256 | > 256 | > 256 | > 256 |
| CC1CCC(=N/N=C2\SCC(=O)N2Cc2cccc3ccccc23)CC1 (stereo unspecified) | 2 (≈ 5.47 µM) | 16 (≈ 43.8 µM) | > 256 | 8 (≈ 21.9 µM) | > 256 | > 256 | 8 (≈ 21.9 µM) | 128 (≈ 350 µM) | 4 (≈ 10.9 µM) | > 256 | > 256 | > 256 | > 256 | > 256 |
| CC(C)=N/N=C1\SCC(=O)N1Cc1ccc([N+](=O)[O-])cc1 | 4 (≈ 13.1 µM) | 4 (≈ 13.1 µM) | > 256 | 2 (≈ 6.53 µM) | > 256 | > 256 | 2 (≈ 6.53 µM) | 2 (≈ 6.53 µM) | 2 (≈ 6.53 µM) | > 256 | > 256 | > 256 | > 256 | > 256 |
| CC1CC/C(=N\N=C2/SCC(=O)N2CN2C(=O)c3ccccc3C2=O)C1 (stereo unspecified) | 2 (≈ 5.4 µM) | 32 (≈ 86.4 µM) | > 256 | 8 (≈ 21.6 µM) | > 256 | > 256 | 16 (≈ 43.2 µM) | 8 (≈ 21.6 µM) | 16 (≈ 43.2 µM) | > 256 | > 256 | > 256 | > 256 | > 256 |
| CCCCCC/C(C)=N/N=C1\SCC(=O)N1CN1C(=O)c2ccccc2C1=O | 2 (≈ 4.99 µM) | 16 (≈ 39.9 µM) | > 256 | 16 (≈ 39.9 µM) | > 256 | > 256 | 8 (≈ 20 µM) | 16 (≈ 39.9 µM) | 16 (≈ 39.9 µM) | > 256 | > 256 | > 256 | > 256 | > 256 |
| CC1CCC/C1=N\N=C1/SCC(=O)N1CN1C(=O)c2ccccc2C1=O (stereo unspecified) | 16 (≈ 43.2 µM) | 32 (≈ 86.4 µM) | > 256 | 8 (≈ 21.6 µM) | > 256 | > 256 | 2 (≈ 5.4 µM) | 4 (≈ 10.8 µM) | 8 (≈ 21.6 µM) | > 256 | > 256 | > 256 | > 256 | > 256 |

Source: ChEMBL document CHEMBL3739379, “Anti-Candida activity and cytotoxicity of a large library of new N-substituted-1,3-thiazolidin-4-one derivatives” (Eur J Med Chem, 2016)
